# What was measured:
# [1] = test system: Mycobacterium tuberculosis; assay: Antitubercular activity against Mycobacterium tuberculosis H37Rv ATCC 27294 assessed as parasite growth inhibition measured after 7 days incubation by microplate alamar blue assay; type: functional; conditions: H37Rv ATCC 27294, 168 h
# Procedure, shortened: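 Strains grown to late log phase in 7H9 with 0.2% glycerol, 0.05% Tween 80 and 10% ADC. Cells washed, resuspended in PBS, filtered (8 µm) and frozen at -80 °C. Two-fold compound dilutions, 2 × 10⁵ CFU per well, 37 °C for 7 days. Tween 80 and Alamar blue then added for 16-24 h; fluorescence read at ex 530/em 590 nm. MIC = lowest concentration giving ≥90% fluorescence reduction versus mean of bacterium-only controls.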
# [2] = Half-life in human hepatocytes; type: ADME, cell-based, Hepatocyte
# [3] = Tmax in ICR mouse at 50 mg/kg, po administered as single dose measured for 24 hrs by HPLC analysis; type: ADME, organism-based; conditions: in vivo
# Procedure, shortened: (§1)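 Female SPF ICR mice (18–22 g), fasted overnight, 3 per group, got a single oral 50 mg/kg dose as a suspension in 0.5% CMC. Jugular blood was drawn at 0.25, 0.5, 1, 2, 4, 6, 8 and 24 h, and serum was stored at −20 °C. Proteins were precipitated with acetonitrile, and extracts were dried, redissolved in acetonitrile and run by HPLC. Parameters came directly from the concentration–time data.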
# [4] = Half-life in ICR mouse at 50 mg/kg, po administered as single dose measured for 24 hrs by HPLC analysis; type: ADME, organism-based; conditions: in vivo; procedure, shortened: as §1
# [5] = AUC (0 to infinity) in ICR mouse at 50 mg/kg, po administered as single dose measured for 24 hrs by HPLC analysis; type: ADME, organism-based; set-up: dose 50 mg/kg, route oral, time infinity; conditions: in vivo; procedure, shortened: as §1
# [6] = Cmax in ICR mouse at 50 mg/kg, po administered as single dose measured for 24 hrs by HPLC analysis; type: ADME, organism-based; set-up: dose 50 mg/kg, route oral; conditions: in vivo; procedure, shortened: as §1
# [7] = Mean residence time in ICR mouse at 50 mg/kg, po administered as single dose measured for 24 hrs by HPLC analysis; type: ADME, organism-based; conditions: in vivo; procedure, shortened: as §1
# [8] = Acute toxicity in ICR mouse assessed as animal survival at 500 mg/kg, po administered as single dose measured for 7 days; type: organism-based; conditions: in vivo
# Procedure, shortened: (§2)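 Female ICR mice, 18-22 g, five per group, randomly assigned, fasted overnight. Single oral dose of 500 mg/kg suspended in 5% CMC; controls got 5% CMC alone (0.5 mL). Watched continuously for 4 h, then hourly to 24 h, then every 8 h for 7 days for deaths or changes. Read-out was survivors/total.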
# [9] = Acute toxicity in ICR mouse assessed as decrease in animal survival at 500 mg/kg, po administered as single dose measured for 7 days; type: organism-based; conditions: in vivo, 168 h; procedure, shortened: as §2
Structure (SMILES),MIC [1],other results
Cc1ccn2c(C(=O)NCCOc3ccc(Br)cc3)c(C)nc2c1,0.463 µg/mL,–
Cc1ccc2nc(C)c(C(=O)NCCOc3ccc(Br)cc3)n2c1,0.031 to 0.125 µg/mL,half-life [2]: 6.5 min
CCc1nc2ccc(Br)cn2c1C(=O)NCCOc1ccc(N2CCC(C(F)(F)F)CC2)cc1,0.0625 µg/mL,Tmax [3]: 45 min; half-life [4]: 283 min; AUC(0-inf) [5]: 7120 ng·h/mL; Cmax [6]: 5080 ng/mL; MRT [7]: 113 min; survival at 168 h [8]: 100%
CCc1nc2ccc(F)cn2c1C(=O)NCCOc1ccc(Br)cc1,0.202 µg/mL,–
Cc1ccc2nc(C3CC3)c(C(=O)NCCOc3ccc(Br)cc3)n2c1,0.052 µg/mL,–
CCc1nc2ccc(Cl)cn2c1C(=O)NCCOc1ccc(Br)cc1,0.023 µg/mL,half-life [2]: 35.2 min
COc1ccc(OCCNC(=O)c2c(C3CC3)nc3ccc(C)cn23)cc1,0.027 µg/mL,half-life [2]: 7.8 min
CCc1nc2ccc(Cl)cn2c1C(=O)NCCOc1ccc(OC)cc1,0.056 µg/mL,–
O=C(NCCOc1ccc(Br)cc1)c1c(C2CC2)nc2ccc(Cl)cn12,0.098 µg/mL,–
CCc1nc2ccc(Cl)cn2c1C(=O)NCCOc1ccc(Cl)cc1,0.029 µg/mL,half-life [2]: 12.9 min
CCc1nc2ccc(C)cn2c1C(=O)NCCOc1ccc(N2CCN(C)CC2)cc1,4 µg/mL,–
CCCc1nc2ccc(Cl)cn2c1C(=O)NCCOc1ccc(Br)cc1,0.054 µg/mL,–
CCc1nc2ccc(Cl)cn2c1C(=O)NCCOc1ccncc1,> 32 µg/mL,–
COc1ccc2nc(C)c(C(=O)NCCOc3ccc(N4CCC(C(F)(F)F)CC4)cc3)n2c1,0.0625 µg/mL,Tmax [3]: 19.8 min; half-life [4]: 55 min; AUC(0-inf) [5]: 754 ng·h/mL; Cmax [6]: 638 ng/mL; MRT [7]: 64.2 min; survival at 168 h [8]: 100%
CCCc1nc2ccc(F)cn2c1C(=O)NCCOc1ccc(Br)cc1,2.68 µg/mL,–
Cc1nc2c(Cl)cccn2c1C(=O)NCCOc1ccc(Br)cc1,0.505 µg/mL,–
CCc1nc2c(Cl)cccn2c1C(=O)NCCOc1ccc(Br)cc1,17.5 µg/mL,–
O=C(NCCOc1ccc(Cl)cc1)c1c(C2CC2)nc2cc(Cl)ccn12,32 µg/mL,–
CCc1nc2ccc(Br)cn2c1C(=O)NCCOc1ccc(N2CC3CCCCC3C2)cc1 (configuration not stated),0.0625 µg/mL,Activity [9]: Toxic
O=C(NCCOc1ccc(Br)cc1)c1c(C2CC2)nc2ccc(F)cn12,0.928 µg/mL,–
Cc1nc2ccc(F)cn2c1C(=O)NCCOc1ccc(Cl)cc1,3.84 µg/mL,–
O=C(NCCOc1ccc(Br)cc1)c1c(C2CC2)nc2cc(Cl)ccn12,32 µg/mL,–
CCCc1nc2ccc(C)cn2c1C(=O)NCCOc1ccc(Br)cc1,0.415 µg/mL,–
CCc1nc2ccc(Br)cn2c1C(=O)NCCOc1ccc(N2CCN(C)CC2)cc1,1 µg/mL,–
Cc1nc2c(C)cccn2c1C(=O)NCCOc1ccc(Br)cc1,13.9 µg/mL,–
CCc1nc2cc(Cl)ccn2c1C(=O)NCCOc1ccc(Cl)cc1,5.86 µg/mL,–

Structure (SMILES),MIC [1],other results
CCc1nc2ccc(Br)cn2c1C(=O)NCCOc1ccc(N2CCCCC2)cc1,0.0625 µg/mL,Tmax [3]: 15 min; half-life [4]: 251 min; AUC(0-inf) [5]: 818 ng·h/mL; Cmax [6]: 983 ng/mL; MRT [7]: 169 min; survival at 168 h [8]: 100%
Cc1nc2ccc(F)cn2c1C(=O)NCCOc1ccc(Br)cc1,1.21 µg/mL,–
CCc1nc2ccc(C)cn2c1C(=O)NCCOc1ccc(OC)cc1,0.023 µg/mL,half-life [2]: 19.5 min
Cc1ccn2c(C(=O)NCCOc3ccc(Br)cc3)c(C3CC3)nc2c1,5 µg/mL,–
Cc1ccc2nc(C)c(C(=O)NCCOc3ccncc3)n2c1,> 32 µg/mL,–
CCc1nc2cc(Cl)ccn2c1C(=O)NCCOc1ccc(Br)cc1,6.35 µg/mL,–
CCCc1nc2ccc(C)cn2c1C(=O)NCCOc1ccc(Cl)cc1,0.631 µg/mL,–
COc1ccc2nc(C)c(C(=O)NCCOc3ccc(N4CCN(C)CC4)cc3)n2c1,0.5 µg/mL,–
CCc1nc2ccc(Cl)cn2c1C(=O)NCCOc1ccc(N(C)C)cc1,0.0625 µg/mL,Tmax [3]: 15 min; half-life [4]: 162 min; AUC(0-inf) [5]: 3340 ng·h/mL; Cmax [6]: 2120 ng/mL; MRT [7]: 98.4 min; survival at 168 h [8]: 100%
CCc1nc2ccc(Cl)cn2c1C(=O)NCCOc1ccc(N2CCN(c3ccc(F)cc3)CC2)cc1,0.0625 µg/mL,Tmax [3]: 80 min; half-life [4]: 265 min; AUC(0-inf) [5]: 11100 ng·h/mL; Cmax [6]: 3330 ng/mL; MRT [7]: 214 min; survival at 168 h [8]: 100%
COc1ccc2nc(C)c(C(=O)NCCOc3ccc(N4CC5CCCCC5C4)cc3)n2c1 (configuration not stated),0.0625 µg/mL,Activity [9]: Toxic
Cc1nc2cc(Cl)ccn2c1C(=O)NCCOc1ccc(Br)cc1,2.68 µg/mL,–
Cc1nc2cccc(Cl)n2c1C(=O)NCCOc1ccc(Br)cc1,2.52 µg/mL,–
CCc1nc2ccc(Br)cn2c1C(=O)NCCOc1ccc(Br)cc1,0.025 µg/mL,half-life [2]: 15.8 min
CCc1nc2ccc(C)cn2c1C(=O)NCCOc1ccc(N2CC3CCCCC3C2)cc1 (configuration not stated),0.0625 µg/mL,survival at 168 h [8]: 0%
CCc1nc2ccc(C)cn2c1C(=O)NCCOc1ccc(Br)cc1,0.275 µg/mL,–
CCCc1nc2ccc(F)cn2c1C(=O)NCCOc1ccc(Cl)cc1,1.14 µg/mL,–
Cc1nc2ccc([N+](=O)[O-])cn2c1C(=O)NCCOc1ccc(Br)cc1,1.28 µg/mL,–
COc1ccc2nc(C)c(C(=O)NCCOc3ccc(Br)cc3)n2c1,0.028 µg/mL,half-life [2]: 54.2 min
Cc1nc2ccc(Br)cn2c1C(=O)NCCOc1ccc(Br)cc1,0.358 µg/mL,–
Cc1nc2ccc(Cl)cn2c1C(=O)NCCOc1ccc(Br)cc1,0.488 µg/mL,–
CCCc1nc2ccc(Cl)cn2c1C(=O)NCCOc1ccc(Cl)cc1,0.631 µg/mL,–
NNC(=O)c1ccncc1 [ISONIAZID],0.049 µg/mL,–
O=c1nc(N2CCN(CC3CCCCC3)CC2)sc2c([N+](=O)[O-])cc(C(F)(F)F)cc12 [MACOZINONE],0.0625 µg/mL,–
CO[C@H]1/C=C/O[C@@]2(C)Oc3c(C)c(O)c4c(O)c(c(/C=N/N5CCN(C)CC5)c(O)c4c3C2=O)NC(=O)/C(C)=C\C=C\[C@H](C)[C@H](O)[C@@H](C)[C@@H](O)[C@@H](C)[C@H](OC(C)=O)[C@@H]1C [RIFAMPIN],0.05 µg/mL,–
CCc1nc2ccc(Cl)cn2c1C(=O)NCc1ccc(N2CCC(c3ccc(OC(F)(F)F)cc3)CC2)cc1 [TELACEBEC],0.0625 µg/mL,–

# Source: ChEMBL document CHEMBL4304771, “Design, synthesis and biological activity of N-(2-phenoxy)ethyl imidazo[1,2-a]pyridine-3-carboxamides as new antitubercular agents” (Eur J Med Chem, 2019)
